Data taken from article PMC5626417 (International Journal of Nanomedicine, 2017).
Ends that are not written are not given here.

Columns and labels:
[1] = tested on: HeLa cells; conditions: after 20 hours of incubation with 1 μM (0.854 μg/mL) PTX; cited from earlier work
[2] = In vivo plasma concentration and bio-distribution of PTX; parameters: species or system BALB/c mice; conditions: mice, HPLC
Procedure, shortened: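 Female BALB/c mice (4–6 weeks, 18–22 g) carried subcutaneous HeLa xenografts (5×10^6 cells) grown to ~50 mm3. Filtered formulations (100 μL) were dosed daily via tail vein for 2 weeks. Blood and organs (lung, liver, kidney, heart, spleen) were saline-washed, weighed and stored at −20°C. Plasma and homogenates were methanol-precipitated and spun at 12,000 rpm for 10 min; PTX was quantified by C18 HPLC at 227 nm.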

[3] = tested on: HeLa cells; assay: Cytotoxicity of CPP; type: cell-based, Human; conditions: MTT, 3 and 24 hours incubation, up to 1,000 μM
Procedure, shortened: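 HeLa cells seeded at 5×10^3/well and grown 24 h. Exposed to peptide at 50–1,000 μM for 3 h, washed twice with PBS, then given fresh medium for 24 h. A parallel arm used 100 and 1,000 μM for 24 h. Viability by MTT (3 h, DMSO solubilisation, OD492), expressed as percent of untreated cells.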

[4] = tested on: L292 cells, HCT cells, A594 cells, Hep-G2 cells, and HSC cells; assay: Cytotoxicity of Rq and Rq/PTX on other cell types; type: cell-based; conditions: 24 hours incubation with 1,000 μM Rq; Figure S2
[5] = tested on: HeLa cells; assay: Cellular uptake and distribution by fluorescence / confocal microscopy; type: cell-based, Human; conditions: 10 and 100 μM, 30 minutes, 37°C, serum-free medium
Procedure, shortened: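 HeLa cells (4×10^4) on coverslips, 24 h, then FITC-labelled peptide or FITC alone at 10 or 100 μM in serum-free medium, 37°C for 30 min. Washed twice in PBS with heparin to strip surface-bound peptide, fixed in 4% PFA. For widefield imaging, nuclei were DAPI-stained; for intracellular distribution, cells were imaged by confocal microscopy immediately after fixation.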

CC(=O)O[C@H]1C(=O)[C@@]2(C)[C@H]([C@H](OC(=O)c3ccccc3)[C@]3(O)C[C@H](OC(=O)[C@H](O)[C@@H](NC(=O)c4ccccc4)c4ccccc4)C(C)=C1C3(C)C)[C@]1(OC(C)=O)CO[C@@H]1C[C@@H]2O [PTX, paclitaxel]
intracellular PTX concentration [1]: 0.206 mg/mL | PTX level in tissues (organs) ([2]; after 2 weeks of daily tail vein treatment, tissue homogenate): accumulated in liver, kidney, and heart | drop in the PTX concentration in plasma ([2]; tail vein injection, 30 minutes versus 24 hours after injection): sharply decreased

RRRRQWWQW [Rq]
cell viability after incubation with Rq [3]: Nearly all the cells were viable | cell viability of other cell types after incubation with Rq [4]: no significant decrease in the cell viability

fluorescein isothiocyanate [FITC]
green fluorescence in cells (fluorescence microscopy) [5]: no fluorescence was observed
